KCNQ1 pot = potentiators or activators of human KCNQ1 potassium channel. CHO-K1 KCNQ1, thallium flux FluxOR fluorescence; stronger effect = higher value. AID 2648. actives 0.35% (n = 310,000). P51787. B-score at 10 µM;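 active = fluorescence ratio B-score, a plate-corrected score, at least three library SD, with initial intensity B-score within 5 SD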
Target sequence (P51787 whole entry, looked up): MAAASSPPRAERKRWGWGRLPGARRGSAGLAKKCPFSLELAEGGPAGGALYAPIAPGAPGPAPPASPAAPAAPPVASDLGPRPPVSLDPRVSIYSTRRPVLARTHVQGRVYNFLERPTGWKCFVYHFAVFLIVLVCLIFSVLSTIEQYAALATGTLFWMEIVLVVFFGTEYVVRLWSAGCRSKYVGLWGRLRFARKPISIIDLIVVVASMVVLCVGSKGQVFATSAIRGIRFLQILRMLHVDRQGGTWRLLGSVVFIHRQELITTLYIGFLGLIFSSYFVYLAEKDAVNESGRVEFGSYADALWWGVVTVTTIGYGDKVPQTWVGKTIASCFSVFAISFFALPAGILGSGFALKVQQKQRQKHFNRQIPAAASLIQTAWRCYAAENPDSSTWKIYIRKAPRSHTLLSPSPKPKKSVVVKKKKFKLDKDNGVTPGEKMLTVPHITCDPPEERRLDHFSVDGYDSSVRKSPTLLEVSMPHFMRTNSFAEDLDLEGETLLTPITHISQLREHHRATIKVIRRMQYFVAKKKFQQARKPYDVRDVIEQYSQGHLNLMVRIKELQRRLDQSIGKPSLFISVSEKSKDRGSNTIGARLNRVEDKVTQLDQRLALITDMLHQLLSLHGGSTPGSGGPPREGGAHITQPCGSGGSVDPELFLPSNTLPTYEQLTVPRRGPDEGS
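Medium – assay buffer, equal DMSO in all wells · Material – CHO-K1 cell line with stable KCNQ1 potassium channel expression · Signal – kinetic FluxOR thallium fluorescence, 10-s 1-Hz baseline, 110-s post-stimulus read · Compound – single concentration per compound, DMSO matched to controls · Schedule – 37 °C overnight plating, 90-min dark dye load, 20-min compound pretreatment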
hERG protect = shields human hERG channel from block by proarrhythmic agents; AID 1511; CHO-hERG, FluxOR thallium flux, dofetilide IC70 present; Q12809; activation (rescue from dofetilide block), less the hit threshold, % at 10 µM; actives 0.51% (n = 310,000);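 active = activation above the mean of controls blocked by dofetilide plus 5 SD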;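 also: thallium influx through hERG after potassium depolarization seen as dye fluorescence rise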
KCNQ1 block = human KCNQ1 channel inhibition. P51787. B-score at 10 µM. actives 1.3% (n = 310,000). AID 2642. CHO-K1 KCNQ1, FluxOR thallium flux fluorescence; stronger effect = higher value;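 active = compounds whose thallium flux B-score, printed positive for inhibition, exceeds three library SD while starting fluorescence stays within three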;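 also: channel opened by potassium depolarization with thallium stimulus after 20 min compound exposure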
KCNK3 inh = human KCNK3 channel inhibition, primary screen; CHO-KCNK3 thallium flux, FluxOR fluorescence; stronger effect = lower value; B-score at 10 µM; actives 0.84% (n = 340,000); AID 602410;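 active = B-score under library mean minus 4 SD, starting fluorescence ratio at most library mean plus 5 SD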;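 also: more negative B-score means stronger inhibition of thallium flux through KCNK3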
KCNK9 block = blocks the human KCNK9 two-pore domain potassium channel; Q9NPC2; HEK293 KCNK9, FluxOR thallium flux fluorescence; stronger effect = lower value; actives 1.2% (n = 310,000); AID 488922; B-score at 10 µM;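 active = ratio B-score over 3 SD below the library mean, with starting fluorescence within 5 SD of its mean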;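 also: negative B-score means less thallium flux so channel inhibition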
Kir21 block = blocks the mouse Kir2.1 inward-rectifier potassium channel; P35561; HEK293-Kir2.1, FluxOR thallium flux fluorescence; stronger effect = lower value; B-score at 10 µM; actives 0.85% (n = 310,000); AID 1672;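 active = fluorescence ratio B-score at or below minus 3 SD of library scores, with starting-brightness B-score within 2 SD, cut at about -4.2 in these data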;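 also: channel flux triggered by added potassium and thallium sulfate stimulus; B-score of peak minus minimum fluorescence over baseline after thallium stimulus; more negative B-score means stronger Kir2.1 block with less thallium influx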
KCNK9 inh conf = confirmation of human KCNK9 potassium channel inhibitors; shares compounds with KCNK9 block; HEK293 KCNK9 cells, FluxOR thallium flux fluorescence; inhibition, % at 10 µM; actives 43% (n = 4,900); AID 492992;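 active = thallium signal inhibited by more than 5 SD of the compound-free buffer control wells, on both duplicate plates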
Kir21 sel = selectivity of KCNK9 modulators against mouse Kir2.1; shares compounds with KCNK9 block; Kir2.1 cells, FluxOR thallium flux fluorescence; inhibition, % at 10 µM; actives 4% (n = 4,900); AID 492993;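 active = thallium signal drop more than 5 SD beyond the mean of the no-compound control wells, seen in both duplicate plates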;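 also: signal is fluorescence rise after thallium addition divided by baseline fluorescence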
HEK293 Tl ctr = non-induced cell nonspecific activity of KCNK9 modulators; shares compounds with KCNK9 block; non-induced KCNK9-HEK293, FluxOR thallium flux; inhibition, % at 10 µM; actives 40% (n = 4,900); AID 492997;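 active = thallium signal drop beyond 5 SD of the untreated control mean, on both duplicate plates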
Hits are given with their value; 0 = inactive; - = no result given. This is a sample that favours compounds with a hit; in the whole collection about 3.7% have one here.

SMILES	KCNQ1 pot	hERG protect	KCNQ1 block	KCNK3 inh	KCNK9 block	Kir21 block	KCNK9 inh conf	Kir21 sel	HEK293 Tl ctr
O=C(c1ccc2c(Cl)c3c(nc2c1)CCCC3)N1CCN(c2ccc(F)cc2)CC1	0	0	0	0	0	0	0	0	0
O=C(Cn1c(=O)c2c(ncn2C2CCCC2)n(Cc2ccccc2)c1=O)N1CCc2ccccc21	0	0	0	0	0	0	0	0	0
CCOc1ccc(NC(=S)Nc2cc(OC)c(Cl)cc2OC)cc1	0	0	0	0	0	0	-	-	-
CCSc1nnc(-c2ccc(Cl)cc2)c2ccccc12	0	0	0	0	0	0	-	-	-
Cc1ccc(C)c(Cn2nnc3c(=O)[nH]c(C4CCCN(C(=O)C5CCCCC5)C4)nc32)c1 (stereo not drawn)	0	0	0	0	-18	0	64%	0	25%
N#CCCn1cc(C=O)c(-c2cccs2)n1	0	0	0	0	0	0	-	-	-
COc1ccc(S(=O)(=O)N(C)CC(=O)N2CCCC2)cc1OC	0	0	0	0	0	0	-	-	-
CN(CC(=O)Nc1ccccc1Oc1ccccc1)Cc1ccccc1F	0	0	0	0	-13	-5.1	78%	47%	42%
CCOc1cc(C)c(C(C)C)cc1S(=O)(=O)N1CC(C)OC(C)C1 (stereo not drawn)	0	0	0	0	0	0	-	-	-
N#Cc1c(-c2ccccc2)nc(SCC(=O)N2c3ccccc3Sc3ccccc32)[nH]c1=O	0	0	0	0	0	0	0	0	25.0%
COC(=O)c1sc2ccccc2c1NC(=O)c1ccc(S(=O)(=O)N2CC(C)CC(C)C2)cc1 (stereo not drawn)	0	0	0	0	0	0	-	-	-
CCOC(=O)/C(=N\Nc1ccccc1Cl)N1CCN(c2ccccc2OC)CC1	0	0	0	0	-10	0	32%	0	29%
CC(C)=CCN1CCNC(=O)C1CC(=O)NCc1nc(C)c(C)s1 (stereo not drawn)	0	0	0	0	0	0	-	-	-
CCCCCCC(=O)N/N=C/c1ccco1	0	0	0	0	0	0	-	-	-
O=C1C(Cc2ccccc2)Nc2ncnc(N3CCc4ccccc4C3)c2N1Cc1ccc(Cl)cc1 (stereo not drawn)	0	0	0	0	-10	0	46%	0	36%
COc1cccc(C(=O)Nc2nnc(SCC(=O)Nc3ccc(NC(C)=O)cc3)s2)c1	0	0	0	0	0	0	-	-	-
CCOC(=O)c1ccc(CC(=O)c2ccc(O)cc2O)o1	0	0	0	0	0	0	-	-	-
CCC1(O)CC(C(=O)OC)=NN1C(=O)c1ccccc1 (stereo not drawn)	0	0	0	0	0	0	-	-	-
Brc1ccc(N/N=C(/N=Nc2nn[nH]n2)c2ccccc2)cc1	0	0	12	0	0	0	0	0	0
COCCCNC(=O)c1ccccc1-c1cc(C)no1	0	0	0	0	0	0	-	-	-
O=C1c2[nH]nc(-c3ccccc3O)c2C(c2cccc(O)c2)N1Cc1ccco1 (stereo not drawn)	0	0	0	0	-8.4	0	26%	0	30%
Cc1ccc(/C=C2\C(=O)ON=C2c2ccccc2)o1	0	0	0	0	0	0	-	-	-
CC(C)N(Cc1ccc(F)cc1)C(=O)c1cc2ccccc2oc1=O	0	0	0	0	0	0	-	-	-
COc1ccc(CNC(=O)C(C)Cc2ccccc2)cc1O (stereo not drawn)	0	0	0	0	0	0	-	-	-
Cn1cccc1/C=N/N1CCN(Cc2cccc3ccccc23)CC1	0	0	0	0	0	0	0	0	0
SMILES	KCNQ1 pot	hERG protect	KCNQ1 block	KCNK3 inh	KCNK9 block	Kir21 block	KCNK9 inh conf	Kir21 sel	HEK293 Tl ctr
CC(C)c1ccccc1OCCNC(=S)NC(=O)c1cccnc1	0	0	0	0	0	0	-	-	-
COc1cc(NC(=O)c2cc(C)no2)cc(OC)c1OC	0	0	0	0	0	0	-	-	-
CCN(CC(=O)Nc1c(F)cccc1F)C(=O)Cc1c(C)nc2ccccc2c1C	-	-	-	0	-	-	-	-	-
Cc1nc(CCNC(=O)c2cc(COc3ccc(F)cc3Cl)on2)sc1C	0	0	0	0	0	0	-	-	-
CCOC(=O)c1c(-c2ccccc2)oc2ccc(OC)cc12	0	0	0	0	0	0	-	-	-
Cc1ccc(SCCNC(=O)/C=C/c2ccc(Cl)cc2)cc1	0	0	0	0	0	0	-	-	-
CCOc1ccccc1C(=O)N[C@H](C(=O)OCc1cc([N+](=O)[O-])cc2c1OCOC2)C(C)C	0	0	0	0	-10.1	0	48.0%	0	25.0%
COc1ccc(S(=O)(=O)N2CCC(C(=O)N(CC(C)C)C3CCS(=O)(=O)C3)CC2)cc1OC (stereo not drawn)	0	0	0	0	0	0	-	-	-
CCOC(=O)c1cc(-c2ccccc2)sc1NC(=O)C(C)Sc1nnnn1C (stereo not drawn)	0	0	0	0	-17	0	61%	0	36%
O=C(O)c1ccccc1-c1nc2ccccc2[nH]1	0	0	0	0	0	0	-	-	-
CCn1c(SCc2ccc(Cl)cc2Cl)nc2nc3c(cc2c1=O)CCCC3	0	0	0	0	0	0	0	0	0
C/C(=N\N=c1/scc(C)n1Cc1ccco1)c1cccc([N+](=O)[O-])c1	0	0	0	0	-8.73	0	0	0	0
NS(=O)(=O)c1ccc(CCNC(=O)c2cnc(Cl)c(Cl)c2)cc1	0	0	0	0	0	0	-	-	-
Cc1c(C(=O)N2CCN(c3ccccc3)CC2)sc2ncnc(N3CCN(c4ccccn4)CC3)c12	0	0	0	0	0	0	-	-	-
Cc1cccc(C(=O)N2c3ccccc3C(=O)OC2c2ccc3c(c2)OCO3)c1 (stereo not drawn)	0	0	0	0	0	0	-	-	-
COCCC(=O)N1CCCC(C(=O)c2ccccc2SC)C1 (stereo not drawn)	0	0	0	0	0	0	-	-	-
O=C(Oc1c(Br)cc(C(=S)N2CCOCC2)cc1Br)c1ccc(Cl)cc1	0	0	0	0	0	0	-	-	-
Cn1nc(C(F)(F)F)c(/C=N/OC(=O)c2ccccc2)c1Sc1ccc(Cl)cc1	0	0	0	0	0	0	-	-	-
CN(CCc1ccccn1)C(=O)c1cc(COc2ccc(F)cc2F)on1	0	0	0	0	0	0	-	-	-
COc1ccc(-n2nc(C(=O)Nc3nc4ccc(OC)cc4s3)c3ccccc3c2=O)cc1	0	0	0	0	0	0	-	-	-
Nc1c(S(=O)(=O)c2cccs2)c2nc3ccccc3nc2n1Cc1cccs1	0	0	0	0	0	0	-	-	-

Source: PubChem BioAssay
